SENP6 block: inhibitors of human SENP6 protease; AID 2599; Recombinant SENP6 catalytic domain, aminoluciferin luminescence; 330,000 tested, 1.8% active; Q9GZR1; inhibition, % at 10 µM;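 active = inhibition above about 50% at the single tested dose, limit read from the data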
SENP8 block-1: blocks the human protease SENP8 | purified SENP8, Z-RLRGG-aminoluciferin cleavage, luminescence | 330,000 tested, 1.2% active | inhibition, % at 10 µM; in the data active = inhibition above about 50%
SENP7 inh: inhibitors of human SENP7 protease; Q9BQF6; recombinant SENP7, Z-RLRGG-aminoluciferin luminescence, 40 min; inhibition, % at 5 µM; 330,000 tested, 1.5% active; AID 434973;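 active = inhibition above about 50% at the single test dose, limit read from the data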
Target sequence (Q9BQF6 706-1050 limits assumed): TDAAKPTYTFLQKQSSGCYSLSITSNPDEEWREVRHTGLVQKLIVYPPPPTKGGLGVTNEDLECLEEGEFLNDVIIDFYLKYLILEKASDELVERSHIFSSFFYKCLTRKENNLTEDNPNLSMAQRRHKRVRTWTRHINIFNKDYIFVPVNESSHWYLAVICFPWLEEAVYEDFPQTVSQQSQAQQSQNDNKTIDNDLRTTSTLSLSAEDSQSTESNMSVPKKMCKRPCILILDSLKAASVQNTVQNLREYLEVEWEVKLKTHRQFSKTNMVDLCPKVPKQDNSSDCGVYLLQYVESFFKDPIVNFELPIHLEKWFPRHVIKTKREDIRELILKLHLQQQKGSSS
SENP8 block-2: inhibitors of human SENP8 protease | Q96LD8 | recombinant SENP8, Nedd8 substrate fluorescence | inhibition, % at 20 µM | 360,000 tested, 0.64% active | AID 602440; in the data active = inhibition mostly above about 40%, no sharp cut-off; inactive = mostly below about 27%
SENP1 FRET inh: SENP1 (human) catalytic domain inhibition; Q9P0U3; recombinant SENP1 catalytic domain, CyPet-SUMO1-YPet FRET cleavage; inhibition, % at 10 µM; 360,000 tested, 0.21% active; AID 624204;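 active = inhibition at least 30% at 10 µM, raw YFP signal under a set limit, fluorescence ratio 0.5 to 1.5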
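system = hSENP1 catalytic domain, recombinant | reagent = SFCypet-SUMO1-SFYpet substrate at 25 nM | doses = one dose per compound, 10 µM, 0.5% DMSO | incubation = enzyme reaction for 50 min at room temperature, dark | measured by = FRET, CFP and YFP emission | controls = no-enzyme low, enzyme-DMSO high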
SENP8 conf: SENP8 (human) inhibition, single concentration confirmation | shares compounds with SENP8 block-2 | inhibition, % at 25 µM | 1,400 tested, 15% active | purified SENP8, Nedd8-AMC/pro-Nedd8 cleavage fluorescence, 30 min; in the data active = inhibition mostly above about 39%, no sharp cut-off; inactive = mostly below about 34%
A number is an active result; n = inactive; x = not tested or not shown. This is a sample that favours compounds with a hit; in the whole collection about 2.5% have one here.

SMILES	SENP6 block	SENP8 block-1	SENP7 inh	SENP8 block-2	SENP1 FRET inh	SENP8 conf
COc1ccc(-c2cc(=O)[nH][nH]2)cc1	n	n	n	41.5	n	n
O=[N+]([O-])c1cccc(C2=NC(c3ccccc3)CO2)c1 (centres undefined)	n	n	n	n	n	x
O=S(=O)(c1ccccc1)c1nc(-c2ccccc2Cl)oc1NCCCN1CCOCC1	n	n	n	n	n	x
COc1ccc(NC2CCCN(C(=O)CSc3ccccn3)C2)cc1OC (centres undefined)	n	n	n	28	n	n
CCOc1ccccc1NC(=O)CNS(=O)(=O)c1ccc2nc(C)sc2c1	n	n	n	n	n	x
COc1ccc(-c2[nH][nH]c(=O)c2NC(=O)c2ccc(C)cc2)cc1	x	x	x	45	n	n
Cc1nn(CC#N)c(=O)n1-c1ccc(C(C)C)cc1	n	n	n	41	n	n
CCc1ccc(OCc2ccc(C(=O)OC)o2)cc1	n	n	n	n	n	x
CSc1nncc(/C(C)=N\Nc2cccc(C)c2)n1	n	n	n	46	n	n
COC(=O)c1cc(C(=O)N2CCN(C(=O)c3ccco3)CC2)cc([N+](=O)[O-])c1	n	n	n	n	n	x
COc1ccc(C(=O)/C=C/Nc2ccccn2)c(OC)c1	n	n	n	n	n	x
CCOCCOc1cc(NCc2ccccc2)c2ncn(C(C)C)c2c1	x	x	x	40	n	80
O=C(CSc1nnnn1C1CCCCC1)NCCc1ccccc1	n	n	n	n	n	x
COc1ccc(OC)c(S(=O)(=O)Nc2cccc3c(O)cccc23)c1	n	n	n	48	n	n
Cc1ccc(/C=N/n2nnnc2N)o1	n	n	n	42	n	n
O=C1C=C(c2cc(F)ccc2F)C[C@@H](c2ccc(F)cc2)C1	n	n	n	n	n	x
Cc1cc(C)c(S(=O)(=O)Nc2ccnc(-c3cccnc3)n2)c(C)c1	n	n	n	n	n	x
COc1ccccc1OCC(O)Cn1c(=N)n(Cc2ccccc2)c2ccccc21 (centres undefined)	n	n	n	n	n	x
S=C1c2ccccc2CN1c1ccccc1	n	n	n	n	n	x
COCCNC(=O)c1[nH]c(C(F)(F)F)nc1-c1ccccc1	x	x	x	n	n	x
CC1=NN(c2cccc(Cl)c2)C(=O)C1	n	n	n	64	n	55
CC(C)n1c(SCC(=O)NCc2ccco2)nnc1C1CC1	n	n	n	n	n	x
O=C(Nc1ccc(-c2noc(-c3ccccc3F)n2)cc1)c1cccs1	n	n	n	n	n	x
CC1(OC(=O)c2ccc(Cl)nc2)C(=O)C=C2C=C3CCCN3C=C2C1=O (centres undefined)	n	n	n	65	n	44
CCCN1C=CC(=C/C=C(\C#N)C(=O)OCC)C=C1	n	n	n	x	x	x
SMILES	SENP6 block	SENP8 block-1	SENP7 inh	SENP8 block-2	SENP1 FRET inh	SENP8 conf
C=CCN1C=CC(=CC=C(C#N)C#N)C=C1	n	n	n	56	n	n
CCOc1ccc(S(=O)(=O)NCCC(=O)NCC(c2ccc(OC)cc2)N2CCOCC2)cc1 (centres undefined)	x	x	x	51	n	n
COc1cc(O)c(NC(C)=O)c2nonc12	n	n	n	60	n	n
O=[N+]([O-])c1cccc(-c2ccc(/C=N/NC(=S)Nc3cccc(F)c3)o2)c1	n	n	n	52	n	n
CC(C)n1c(N2CCN(S(=O)(=O)c3cccc([N+](=O)[O-])c3)CC2)nc2ccccc21	n	n	n	n	n	x
Nc1ccccc1C(O)(Cc1ccccc1)c1ccccc1 (centres undefined)	n	n	n	n	n	x
CCOC(=O)N1CCN(C(=O)c2ccc3c(SCC(=O)O)c4c(nc3c2)CCC4)CC1	n	n	n	n	n	x
Cc1cc(C)n(-c2cc(N3CCN(C(=O)c4ccc(C(C)(C)C)cc4)CC3)ccc2[N+](=O)[O-])n1	n	n	n	45	n	n
CSc1nncc(/C(C)=N\Nc2ccccc2)n1	n	n	n	52	n	n
Cc1ccc(Cl)cc1NC(=O)C[n+]1ccc(Cc2ccc([N+](=O)[O-])cc2)cc1	n	n	n	n	n	x
CC(=O)c1ccc(-n2nnnc2SCC(=O)N2CCc3ccccc3C2)cc1	x	x	x	61	n	79
